The record followed here is ChEMBL document CHEMBL3853294, “Design, synthesis and biological evaluation of novel HSP70 inhibitors: N, N'-disubstituted thiourea derivatives” (Eur J Med Chem, 2016).

The species entered for series [1] is Homo sapiens. Kind of series: Inhibition of HSP70 in human BT/LapR1.0 cells assessed as potentiation of 1 uM of lapatinib-induced growth inhibition after 72 hrs by measuring coefficient of drug interaction by cell titer-glo based luminescence assay.
Series [2] has as its system BT-474. Kind of series: Potentiation of lapatinib-induced growth inhibition of human BT474 cells assessed as coefficient of drug interaction after 72 hrs by cell titer-glo based luminescence assay. It is filed as functional. (ATP-based viability assays read luminescence as a measure of living cells.)
Series [3] in a line: Growth inhibition of human BT474 cells at 10 uM after 72 hrs by cell titer-glo based luminescence assay. The arrangement: species or system BT-474. The note with it: read-out: GI. Put shortly:
(§1)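 Cells were trypsinised and seeded at 5000 cells/well, then cultured 24 h at 37 °C. Compound was added at 10 µM, alone or with 1 µM lapatinib, and incubated 72 h at 37 °C. CellTiter-Glo reagent was added at a volume equal to the medium, followed by 3 min shaking and 10 min at room temperature. Luminescence (ATP) was read and normalised to the blank control group.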

In series [4] the test system is BT-474. The experiment in a line: Potentiation of lapatinib-induced growth inhibition of human BT474 cells at 10 uM after 72 hrs by cell titer-glo based luminescence assay. It is filed as functional. The note with it: BT-474, 72 h, read-out: GI. An outline of the steps:
as §1

Series [5] can be described thus: Growth inhibition of human BT/LapR1.0 cells at 10 uM after 72 hrs by cell titer-glo based luminescence assay. The note with it: read-out: GI. An outline of the steps:
as §1

Series [6] is filed under the species Homo sapiens. The experiment in a line: Inhibition of HSP70 in human BT/LapR1.0 cells assessed as potentiation of 1 uM of lapatinib-induced growth inhibition at 10 uM after 72 hrs by cell titer-glo based luminescence assay. An outline of the steps:
as §1

Series [7] addresses Chaperone protein DnaK (Escherichia coli) (UniProt P0A6Y8). The experiment in a line: Inhibition of Escherichia coli DnaK ATPase activity at 200 uM incubated on shaker for 10 mins followed by 30 mins incubation by malachite green reagent based colorimetric assay.
Series [8] has the same target. Kind of series: Inhibition of Escherichia coli DnaK ATPase activity incubated on shaker for 10 mins followed by 30 mins incubation by malachite green reagent based colorimetric assay.

`COc1ccc(NC(=S)NC(NC(=O)/C=C/c2cc(OC)c(OC)c(OC)c2)C(C)C)cc1` (configuration not stated): the Activity in the series filed under Homo sapiens [1] and in the series with BT-474 [2] was less than 1 throughout. Further, the inhibition at 72 h, 10 µM came out at 11.5% in series [3] and 15.4% in series [5]. For the same compound, the inhibition of growth at 10 µM in the series on BT-474 [4] is 78.5%. For the same compound, the growth inhibition (GI) in the series listed under Homo sapiens [6] was 23.4%. In series [7], this compound gave an inhibition of less than 20%.
On to `N#Cc1ccc(COC[C@H]2O[C@@H](n3c(NCc4ccc(Cl)c(Cl)c4)nc4c(N)ncnc43)[C@H](O)[C@@H]2O)cc1`, for which the results for the inhibition result in series [8] and in series [7] were “Dose-dependent effect” and 43%, respectively.
Regarding `COc1cc(/C=C/C(=O)NC(NC(=S)NC2CCCCC2)C(C)(C)C)cc(OC)c1OC` (configuration not stated), the Activity turned out to be 0.86 in the series filed under Homo sapiens [1] and 0.56 in the series with BT-474 [2]. In addition, the inhibition at 72 h, 10 µM in series [3] was 13.5%; in series [5], 39.8%. Further, the inhibition of growth at 10 µM in the series with BT-474 [4] turned out to be 87.3%. Further, the growth inhibition (GI) in the series listed under Homo sapiens [6] turned out to be 57.8%. The compound also had an inhibition in series [7] of 35.8%.
`COc1cc(/C=C/C(=O)NC(NC(=S)Nc2cccnc2)C(C)(C)C)cc(OC)c1OC` (configuration not stated): the Activity in the series listed under Homo sapiens [1] and in the series with BT-474 [2] was less than 1 each time. In addition, the inhibition at 72 h, 10 µM was found to be 10.3% in series [3] and 16% in series [5]. In addition, the inhibition of growth at 10 µM in the series with BT-474 [4] is 84.7%. Moreover, in the series filed under Homo sapiens [6], the growth inhibition (GI) was 56%. The inhibition in series [7] is less than 20%.
`COc1cc(/C=C/C(=O)NC(NC(=S)Nc2ccccc2C)C2CC2)cc(OC)c1OC` (configuration not stated): the figures for the Activity in the series listed under Homo sapiens [1] and in the series with BT-474 [2] were 0.79 and less than 1, respectively. For the same compound, the figures for the inhibition at 72 h, 10 µM in series [3] and in series [5] were 44% and 6.8%, respectively. Further, the inhibition of growth at 10 µM in the series on BT-474 [4] was 87.4%. Further, the growth inhibition (GI) in the series listed under Homo sapiens [6] was 44.2%. Besides, in series [7], the inhibition is less than 20%.
Turning to `COc1cc(/C=C/C(=O)NC(CC(C)(C)C)NC(=S)Nc2ccccn2)cc(OC)c1OC` (configuration not stated), the Activity in the series filed under Homo sapiens [1] and in the series with BT-474 [2] was less than 1 each time. The inhibition at 72 h, 10 µM is 25.8% in series [3] and 31.5% in series [5]. Further, the inhibition of growth at 10 µM with BT-474 [4] turned out to be 88.5%. In the series listed under Homo sapiens [6], the growth inhibition (GI) turned out to be 65.9%. In series [7], this compound returned an inhibition of less than 20%.
On to `CC(C)(C)C(NC(=O)/C=C/c1ccccc1)NC(=S)NC1CCCCC1` (configuration not stated), for which the Activity in the series listed under Homo sapiens [1] was less than 1; in the series on BT-474 [2], 0.77. Besides, the figures for the inhibition at 72 h, 10 µM in series [3] and in series [5] were 13% and 34.3%, respectively. The inhibition of growth at 10 µM in the series on BT-474 [4] came to 85.2%. For the same compound, the growth inhibition (GI) in the series listed under Homo sapiens [6] turned out to be 47.2%. Further, the inhibition in series [7] was less than 20%.
As for `Cc1ccccc1NC(=S)NC(NC(=O)/C=C/c1ccccc1)C(C)(C)C` (configuration not stated), the Activity in the series listed under Homo sapiens [1] and with BT-474 [2] was less than 1 each time. The inhibition at 72 h, 10 µM in series [3] turned out to be 7%; in series [5], 9.7%. Also, the inhibition of growth at 10 µM in the series on BT-474 [4] amounted to 78.7%. The growth inhibition (GI) in the series listed under Homo sapiens [6] turned out to be 20.5%. This compound also displayed an inhibition in series [7] of less than 20%.
As to `COc1ccc(-c2nc(-c3cc(C(F)(F)F)cc(C(F)(F)F)c3)n(Cc3ccc(C(N)=O)cc3)c2-c2ccc(OC)cc2)cc1`, the inhibition result in series [8] was “Dose-dependent effect”; in series [7], 53%.
On to `COc1cc(/C=C/C(=O)NC(NC(=S)NC2CCCCC2)C(C)C)cc(OC)c1OC` (configuration not stated), for which the Activity in the series filed under Homo sapiens [1] was 0.8; in the series on BT-474 [2] it was 0.82. The inhibition at 72 h, 10 µM in series [3] was 15.3%; in series [5], 22.6%. Moreover, in the series on BT-474 [4], the inhibition of growth at 10 µM turned out to be 82.2%. Further, the growth inhibition (GI) in the series filed under Homo sapiens [6] was 45.7%. In series [7], this compound displayed an inhibition of less than 20%.
In the case of `Cc1ccccc1NC(=S)NC(NC(=O)/C=C/c1ccccc1)C1CC1` (configuration not stated), the Activity in the series filed under Homo sapiens [1] and in the series with BT-474 [2] was less than 1 in each case. Further, the inhibition at 72 h, 10 µM in series [3] was 6%; in series [5] it was 8.7%. For the same compound, in the series on BT-474 [4], the inhibition of growth at 10 µM amounted to 78.6%. For the same compound, the growth inhibition (GI) in the series filed under Homo sapiens [6] stood at 20%. The inhibition in series [7] was found to be 65.4%.
